# Screens as filed in PubChem BioAssay.
# CHRM5 antagonist: human M5 muscarinic receptor antagonists, primary screen, CHO cells, Fluo-8 calcium fluorescence | Muscarinic acetylcholine receptor M5 (Homo sapiens), P08912 | CHO-hM5 cells, ACh EC80 | inhibition, % at 3 µM | 360,000 tested, 0.59% active | AID 624040, 2012;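 active means inhibition above a per-plate cutoff, the mean of that plate's test compounds plus 3 SD, cut at about 27% in these data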
# M4 PAM: human M4 muscarinic receptor positive allosteric modulators, primary screen, CHO-K1 cells, Fluo-8 calcium fluorescence | Muscarinic acetylcholine receptor M4 (Homo sapiens), P08173 | CHO-K1 hM4/Gqi5, ACh EC20; 0% = ACh EC20, 100% = maximal ACh | activation, % at 3 µM | 360,000 tested, 0.4% active | AID 624126, 2012;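 active means activation above its plate's cutoff, the mean activation of sample wells plus 3 SD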
# Target sequence (P08173 whole entry, looked up): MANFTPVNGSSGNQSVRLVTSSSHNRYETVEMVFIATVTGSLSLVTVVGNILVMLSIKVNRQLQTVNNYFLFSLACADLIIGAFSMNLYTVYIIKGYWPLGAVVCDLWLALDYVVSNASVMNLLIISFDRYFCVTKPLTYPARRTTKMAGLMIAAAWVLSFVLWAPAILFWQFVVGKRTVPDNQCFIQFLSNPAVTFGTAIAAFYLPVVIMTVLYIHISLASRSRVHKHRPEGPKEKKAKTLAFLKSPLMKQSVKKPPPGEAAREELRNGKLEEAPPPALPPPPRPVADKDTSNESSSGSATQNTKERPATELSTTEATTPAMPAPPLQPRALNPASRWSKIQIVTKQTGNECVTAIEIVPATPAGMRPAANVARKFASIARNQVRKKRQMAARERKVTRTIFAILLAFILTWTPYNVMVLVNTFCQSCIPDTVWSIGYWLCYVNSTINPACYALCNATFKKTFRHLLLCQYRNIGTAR
# M4 ag: human M4 muscarinic receptor agonists, primary screen, CHO-K1 cells, Fluo-8 calcium fluorescence; Muscarinic acetylcholine receptor M4 (Homo sapiens), P08173; CHO-K1 hM4/Gqi5; vehicle 0%, full acetylcholine response 100%; activation, % at 3 µM; 360,000 tested, 0.14% active;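 active means activation above the run mean over all test wells plus 3 SD, cut at about 32% in these data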;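 further: peak over basal fluorescence ratio per well then scaled between controls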
# CHRM4 antagonist: human M4 muscarinic receptor antagonists, primary screen, CHO cells, Fluo-8 calcium fluorescence. Muscarinic acetylcholine receptor M4 (Homo sapiens), P08173. CHO-hM4 cells, ACh EC80. inhibition, % at 3 µM. 360,000 tested, 0.73% active. AID 624125, 2012;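 active means inhibition above its plate's cutoff, the mean inhibition of sample wells plus 3 SD, cut at about 27% in these data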
# CHRM5 PAM: human M5 muscarinic receptor positive allosteric modulators, primary screen, CHO-K1 cells, Fluo-8 calcium fluorescence | Muscarinic acetylcholine receptor M5 (Homo sapiens), P08912 | CHO-K1 hM5, ACh EC20 PAM; 0% = ACh EC20, 100% = ACh EC100 | activation, % at 3 µM | 360,000 tested, 0.3% active | AID 624038, 2012;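 active means activation above the run cutoff, the mean activation of all test compounds plus 3 SD, cut at about 18% in these data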
#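 System – CHO-K1 hM5 cells · Compound – 3 µM, single dose · Incubation – compound preincubation 140 s before EC20 acetylcholine addition · Technique – Fluo-8 calcium fluorescence · Measure – Max/basal fluorescence ratio as % of EC20–EC100 ACh window · Benchmarks – low control EC20 acetylcholine (0%), high control EC100 acetylcholine (100%) · Replication – singlicate, one well per test compound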
# CHRM5 agonist: human M5 muscarinic receptor agonists, primary screen, CHO-K1 cells, Fluo-8 calcium fluorescence. Muscarinic acetylcholine receptor M5 (Homo sapiens), P08912. CHO-K1 hM5 cells; 0% DMSO wells, 100% maximal acetylcholine response. activation, % at 3 µM. 360,000 tested, 0.19% active. AID 624037, 2012;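 active means activation above the run's mean over test compounds plus 3 SD, cut at about 23% in these data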;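 further: signal is peak over basal fluorescence ratio across the kinetic read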
# Hits are given with their value; i = inactive. This is a sample that favours compounds with a hit; in the whole collection about 1.8% have one here.
SMILES,CHRM5 antagonist,M4 PAM,M4 ag,CHRM4 antagonist,CHRM5 PAM,CHRM5 agonist
CCCn1c(=S)[nH]c2cc(C(=O)N3CCN(c4ccccc4OC)CC3)ccc2c1=O,i,i,i,39,i,i
COc1cc(C(=O)NC2CC(C)(C)Cc3c2cnn3-c2ccccc2)cc(OC)c1OC (configuration not stated),i,i,i,i,i,i
COc1cccc(CNc2nc(NCc3ccccc3)nc3ccsc23)c1,45,i,58,44,i,31
CCc1ccc2[nH]c(=O)c(C(c3nnnn3Cc3ccc(OC)cc3)N3CCOCC3)cc2c1 (configuration not stated),i,39,i,i,i,i
COc1ccc(C(=O)N/N=C/c2ccc(OC)c(COc3c(F)c(F)cc(F)c3F)c2)cc1,i,i,i,i,i,i
O=C1C=CC(=O)N1CCNc1ncc(C(F)(F)F)cc1Cl,i,i,i,28,i,i
C[C@@H]1CN([C@@H](C)CO)C(=O)c2cc(N(C)C)ccc2O[C@@H](C)CCCCO[C@@H]1CN(C)Cc1ccc2c(c1)OCO2,i,i,i,i,i,i
Cc1ccc2cc(C#N)c(SCC(=O)NCC3CCCO3)nc2c1 (configuration not stated),i,26,i,i,i,i
Cc1cc(NC(=O)c2cc3ccccc3o2)ccc1NC(=O)c1ccccc1,i,i,i,i,i,i
O=C(Nc1cnn(Cc2ccc(Cl)cc2Cl)c1)c1noc2c1CCCC2,i,i,i,i,i,i
O=C(O)c1cccc(NC(=O)c2ccccc2)c1,i,i,i,i,i,i
CCn1ncc(CN2CCCC(C(=O)c3cccc(OC(C)C)c3)C2)c1C (configuration not stated),29.2,i,i,37.8,i,i
COc1ccc(-c2csc(N(CCCN(C)C)C(=O)c3ccc(F)cc3)n2)cc1,i,50,i,35,i,i
CC(C)CSCC1OC(n2cnc3c(N)nccc32)C(O)C1O (configuration not stated),i,i,i,i,i,i
O=C(N/C(=C/c1ccc(Cl)cc1)c1nc2ccccc2[nH]1)c1ccco1,i,i,i,i,i,i
CN(C)CC/C=C1\c2ccccc2Sc2ccc(Cl)cc21,100,i,i,98,i,i
Nc1sc(-c2ccccc2)cc1C(=O)N1CCN(c2ccccc2)CC1,i,i,i,i,i,i
Cc1ccn2c(NCc3ccccc3)c(-c3cccs3)nc2c1,i,19.6,i,i,i,i
COc1cccc(N2CCN(CC(=O)Nc3ccccc3C(=O)NCCc3ccccc3)CC2)c1,28,i,i,i,i,i
CCOC(=O)C1CCCN(C(=O)C2c3ccccc3Oc3ccccc32)C1 (configuration not stated),i,i,i,i,i,27
CCC(C)[C@H]1CN=C(N)N1CCc1cc(C(F)(F)F)cc(C(F)(F)F)c1 (some centres not stated),29.3,i,i,i,i,i
O=C(c1ccc(Cl)c([N+](=O)[O-])c1)N(c1ccccn1)c1ccccn1,i,i,i,i,20,i
CNc1ccc(Br)cc(C(=O)/C=C/c2ccc(OC)cc2OC)c1=O,i,i,i,i,i,i
COC(=O)c1ccc2nc(C3CCCCC3)c(Cc3cccc(Cl)c3)n2c1,i,i,i,i,i,i
COc1ccc(-c2cc(C(=O)N3CCN(c4ncccn4)CC3)c3ccccc3n2)c(OC)c1,i,i,i,i,i,i
SMILES,CHRM5 antagonist,M4 PAM,M4 ag,CHRM4 antagonist,CHRM5 PAM,CHRM5 agonist
CCn1c(=O)c2cc(C(=O)NCCN3CCOCC3)sc2c2ccccc21,i,i,i,75.5,i,i
NC(=O)CSc1nc(O)cc(=O)n1-c1ccccc1,i,17,i,i,i,i
CC1CCN(CCNC(=O)c2ccc3c(=O)n(Cc4ccc(Cl)cc4)c(=S)[nH]c3c2)CC1,i,i,59,29,i,i
CCN(CC(=O)Nc1c(F)cccc1F)C(=O)CCCN1C(=O)c2cccc3cccc(c23)C1=O,i,i,i,i,i,i
COc1cc(/C=C2/C(=O)CNC2=O)ccc1O,i,i,i,i,i,i
CCc1c(N)nc(N)nc1Nc1ccc(C)c(C)c1,i,i,i,i,i,i
Cc1ccccc1Cn1c(C)c(C(=O)NCc2cccc(Cl)c2)sc1=O,i,i,i,i,i,i
CN1CCN(C(=O)c2ccc3c(Cl)c4c(nc3c2)CCCC4)CC1,i,15,i,i,i,i
COc1cc(C=O)ccc1OCCCOc1ccccc1[N+](=O)[O-],i,i,i,i,i,i
CC(C(=O)O)c1ccc(N2Cc3ccccc3C2=O)cc1 (configuration not stated),i,i,i,40,i,i
Cc1ccc(NC(=O)c2ccc(-c3cc(Cl)ccc3Cl)o2)c(C)c1,i,i,i,i,i,i
CCCc1nc2sc3c(=O)n(N)cnc3c2c2c1CCCC2,i,i,i,i,21,i
Cc1cccc(C)c1NC(=O)CNC(=O)CNC(=O)c1ccc2c(c1)OCO2,i,23,i,i,i,i
Cc1nc2ccc(S(=O)(=O)CCC(=O)NCCc3ccccc3)cc2s1,i,i,i,i,i,i
CC(=O)Nc1cc(-c2cccc(N)c2)cn2c(-c3ccccc3)cnc12,i,i,i,i,i,i
CN1c2ccccc2-c2nc3ccccc3n2C1c1cccs1 (configuration not stated),i,i,i,i,18,i
COc1ccccc1NS(=O)(=O)c1cccc(NC(=O)Nc2cccc(Cl)c2)c1,59,i,i,47,i,i
CCN(CC)CCN1C(=O)c2ccccc2NC1c1ccccc1F (configuration not stated),i,i,i,29,i,i
C#CCOC(=O)CCCC(=O)NCCCCCCCC,i,i,i,i,27.0,i
O=C(CCCN1CCOCC1)c1ccc2c(c1)OCCO2,i,i,i,i,i,i
CCN(CC)c1ccc(-c2sc(Nc3ccccc3)n[n+]2-c2ccc(F)cc2)cc1,i,i,i,i,i,i
COc1ccc(-n2c(C)c(C)c3c(NCCN(C)C)ncnc32)cc1,i,i,i,i,29,i
Cc1cc(C)[n+]2[nH]c(N)c(N=Nc3ccccc3)c2n1,i,i,i,i,21.8,i
CC(O)CN(CC(C)O)c1ccc2c(c1)Cc1cc([N+](=O)[O-])ccc1-2 (configuration not stated),73,i,90,34,i,527
